≈ marks a conversion by molar mass, not a printed value. Calls of active or inactive are those of the source.
Assays:
[1] = system: Mycobacterium tuberculosis; test: Antimicrobial activity against Mycobacterium tuberculosis H37Rv in GASTD medium after 10 days by spectrophotometric analysis; assay type: functional, organism-based; settings: 240 h
Method in brief: (§1)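 Virulent H37Rv, twofold microdilution in iron-limiting GASTD or GASTD plus 100 μM FeCl3, started at OD600 0.001 from deferrated stocks. Compounds were added in DMSO (0.5% final) up to 500 μM or the solubility limit. Cultures sat stationary for 10 days at 37 °C, read at OD600. IC50 from sigmoidal fits to triplicates; MIC90 is the lowest concentration giving ≥90% inhibition versus DMSO controls. Ratios are +Fe/GASTD.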

[2] = system: Mycobacterium tuberculosis; test: Antimicrobial activity against Mycobacterium tuberculosis H37Rv in GASTD medium supplemented with 100 uM FeCl3 after 10 days by spectrophotometric analysis; assay type: functional, organism-based; settings: 240 h; method in brief: as §1
[3] = system: Mycobacterium tuberculosis; test: Ratio of IC50 for Mycobacterium tuberculosis H37Rv in GASTD medium supplemented with 100 uM FeCl3 to IC50 for Mycobacterium tuberculosis H37Rv in Fe-deficient GASTD medium; assay type: functional; method in brief: as §1
[4] = system: Mycobacterium tuberculosis; test: Ratio of MIC90 for Mycobacterium tuberculosis H37Rv in GASTD medium supplemented with 100 uM FeCl3 to MIC90 for Mycobacterium tuberculosis H37Rv in Fe-deficient GASTD medium; assay type: functional; method in brief: as §1
[5] = system: Mycobacterium tuberculosis; test: Bactericidal activity against Mycobacterium tuberculosis H37Rv in GASTD medium at 2 times MIC after 30 days by colony counting; assay type: functional, organism-based
Method in brief: (§2)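 Duplicate GASTD cultures were treated and incubated as in the growth assay (37 °C, 10 days), then serial 10-fold dilutions were plated on Middlebrook 7H11. Colonies were counted after 30 days at 37 °C and reported as CFU/mL. Bactericidal was defined as >99% killing relative to inoculum.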

Yersinia pestis [6] = test: Antimicrobial activity against Yersinia pestis KIM6-2082.1+ in PMHD medium after 26 hrs by spectrophotometric analysis; assay type: functional, organism-based
Yersinia pestis [7] = test: Antimicrobial activity against Yersinia pestis KIM6-2082.1+ in PMHD medium supplemented with 100 uM FeCl3 after 26 hrs by spectrophotometric analysis; assay type: functional, organism-based
Yersinia pestis [8] = test: Ratio of IC50 for Yersinia pestis KIM6-2082.1+ in PMHD medium supplemented with 100 uM FeCl3 to IC50 for Yersinia pestis KIM6-2082.1+ in Fe-deficient PMHD medium; assay type: functional
Yersinia pestis [9] = test: Ratio of MIC90 for Yersinia pestis KIM6-2082.1+ in PMHD medium supplemented with 100 uM FeCl3 to IC50 for Yersinia pestis KIM6-2082.1+ in Fe-deficient PMHD medium; assay type: functional
Yersinia pestis [10] = test: Bactericidal activity against Yersinia pestis KIM6-2082.1+ in PMHD medium at 2 times MIC after 3 days by colony counting; assay type: functional, organism-based
HeLa [11] = test: Cytotoxicity against human HeLa cells at 7 uM after 24 hrs by ATPLite assay; assay type: cell-based
Method in brief: (§3)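 HeLa cells in 96-well format, read with an ATPLite reagent-based viability assay. Cell–compound contact lasted 4 hr or 24 hr, and viability was expressed relative to untreated controls.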

HeLa [12] = test: Cytotoxicity against human HeLa cells at 10 uM after 24 hrs by ATPLite assay; assay type: cell-based; method in brief: as §3
Yersinia pestis [13] = test: Bacteriostatic activity against Yersinia pestis KIM6-2082.1+ in PMHD medium at MIC after 3 days by colony counting; assay type: functional, organism-based
[14] = system: Mycobacterium tuberculosis; test: Bactericidal activity against Mycobacterium tuberculosis H37Rv in GASTD medium at 4 times MIC after 30 days by colony counting; assay type: functional, organism-based; method in brief: as §2
Yersinia pestis [15] = test: Bacteriostatic activity against Yersinia pestis KIM6-2082.1+ in PMHD medium at 2 times MIC after 3 days by colony counting; assay type: functional, organism-based
HeLa [16] = test: Cytotoxicity against human HeLa cells at 16 uM after 24 hrs by ATPLite assay; assay type: cell-based; method in brief: as §3
HeLa [17] = test: Cytotoxicity against human HeLa cells at 125 uM after 4 hrs by ATPLite assay; assay type: cell-based; method in brief: as §3
HeLa [18] = test: Cytotoxicity against human HeLa cells at 125 uM after 24 hrs by ATPLite assay relative to control; assay type: cell-based; method in brief: as §3
HeLa [19] = test: Cytotoxicity against human HeLa cells at 21 uM after 24 hrs by ATPLite assay; assay type: cell-based; method in brief: as §3
Yersinia pestis [20] = test: Bactericidal activity against Yersinia pestis KIM6-2082.1+ in PMHD medium at MIC after 3 days by colony counting; assay type: functional, organism-based
HeLa [21] = test: Cytotoxicity against human HeLa cells at 0.2 uM after 24 hrs by ATPLite assay; assay type: cell-based; method in brief: as §3

Row | SMILES | IC50 [1] | MIC90 [1] | IC50 [2] | MIC90 [2] | Ratio IC50 [3] | Ratio [4] | Activity [5] | IC50 (Yersinia pestis [6]) | MIC90 (Yersinia pestis [6]) | IC50 (Yersinia pestis [7]) | MIC90 (Yersinia pestis [7]) | Ratio IC50 (Yersinia pestis [8]) | Ratio (Yersinia pestis [9]) | Activity (Yersinia pestis [10]) | other results
1 | CSC(=S)N/N=C(\C)c1ccccc1O | 4 µM | 10 µM (≈ 2.4 µg/mL) | 4 µM | 9 µM (≈ 2.16 µg/mL) | 1 | 1 | Active | 61 µM | 116 µM (≈ 27.9 µg/mL) | 156 µM | 233 µM (≈ 56 µg/mL) | >3 | 2 | Active | Activity (HeLa [11]): Non-toxic; Activity (HeLa [12]): Non-toxic
2 | CSC(=S)N/N=C/c1ccc(O)cc1 | 31 µM | 59 µM (≈ 13.4 µg/mL) | 33 µM | 59 µM (≈ 13.4 µg/mL) | 1 | 1 | Active | 137 µM | 388 µM (≈ 87.8 µg/mL) | > 233 µM | > 233 µM | >2 |  |  | Activity (Yersinia pestis [13]): Active
3 | CSC(=S)N/N=C/c1ccccc1O | 3 µM | 7 µM (≈ 1.58 µg/mL) | 2 µM | 6 µM (≈ 1.36 µg/mL) | 1 | 1 |  | 4 µM | 15 µM (≈ 3.39 µg/mL) | > 59 µM | > 59 µM | >15 | >4 |  | Activity [14]: Active; Activity (HeLa [11]): Non-toxic; Activity (HeLa [12]): Non-toxic; Activity (Yersinia pestis [15]): Active
4 | N=C(NO)N1N=C(c2ccccc2O)C[C@H]1c1ccc(O)cc1 | 47 µM | 125 µM (≈ 39 µg/mL) | 22 µM | 31 µM (≈ 9.68 µg/mL) | 0.5 | 0.2 | Active | 5 µM | 21 µM (≈ 6.56 µg/mL) | > 63 µM | > 63 µM | >13 | >3 | Active | Activity (HeLa [16]): Non-toxic; Activity (HeLa [17]): Non-toxic; Activity (HeLa [18]): 70%; Activity (HeLa [19]): Non-toxic
5 | N=C(N)N1N=C(c2ccccc2O)C[C@H]1c1ccccc1O | 44 µM | 66 µM (≈ 19.6 µg/mL) | 23 µM | 66 µM (≈ 19.6 µg/mL) | 1 | 1 | Active | 7 µM | 42 µM (≈ 12.4 µg/mL) | > 63 µM | > 63 µM | >9 | >1 |  | Activity (Yersinia pestis [20]): Active
6 | O=C(NO)N1CCN(C(=S)N/N=C/c2ccccc2O)CC1 | 20 µM | > 31 µM | > 8 µM | > 8 µM |  |  |  | 0.04 µM | 0.2 µM (≈ 0.0647 µg/mL) | > 4 µM | > 4 µM | >100 | >20 |  | Activity (HeLa [21]): Non-toxic; Activity (Yersinia pestis [15]): Active
7 | N=C(NO)N1N=C(c2ccccc2O)C[C@H]1c1ccccc1O | 37 µM | 125 µM (≈ 39 µg/mL) | 32 µM | > 125 µM | 1 | >1 | Active | 4 µM | 16 µM (≈ 5 µg/mL) | > 16 µM | > 16 µM | >4 | >1 | Active | Activity (HeLa [16]): Non-toxic; Activity (HeLa [19]): Non-toxic
